Data set [1] is described as follows: Observed permeability in MDCK2 cells assessed as apical to basolateral transport at 10 uM after 0.5 to 1 hrs by HPLC method. The data set is classed as ADME, cell-based, Canis lupus familiaris. Particulars: dog, mdck-ii. In a few lines: (§1)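 Mock (empty pcDNA3.1) or rat Abcg2/human ABCG2-transfected MDCKII, G418-selected, seeded on 3.0-μm Transwell filters at 1.0×10^6 cells/well, grown 4 days to TEER >200 Ω·cm². Single isomer loaded apical or basolateral in serum-free Opti-MEM I with 0.2 μCi/ml [3H]mannitol, 37°C 5% CO2. Receiver sampled at 0.5 and 1 h. Quantified by HPLC-UV 290 nm. Permeability = initial rate/(area × donor concentration). Efflux ratio = B→A rate / A→B rate. n = 3, mean ± S.D.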

Data set [2] can be described thus: Observed permeability in MDCK2 cells assessed as apical to basolateral transport at 30 uM after 0.5 to 1 hrs by HPLC method. The format is ADME, cell-based, Canis lupus familiaris. As to conditions: dog, mdck-ii. In a few lines:
as §1

The target of data set [3] is T1, Broad substrate specificity ATP-binding cassette transporter ABCG2 (Homo sapiens, UniProt Q9UNQ0).
T1 sequence (Q9UNQ0 whole entry): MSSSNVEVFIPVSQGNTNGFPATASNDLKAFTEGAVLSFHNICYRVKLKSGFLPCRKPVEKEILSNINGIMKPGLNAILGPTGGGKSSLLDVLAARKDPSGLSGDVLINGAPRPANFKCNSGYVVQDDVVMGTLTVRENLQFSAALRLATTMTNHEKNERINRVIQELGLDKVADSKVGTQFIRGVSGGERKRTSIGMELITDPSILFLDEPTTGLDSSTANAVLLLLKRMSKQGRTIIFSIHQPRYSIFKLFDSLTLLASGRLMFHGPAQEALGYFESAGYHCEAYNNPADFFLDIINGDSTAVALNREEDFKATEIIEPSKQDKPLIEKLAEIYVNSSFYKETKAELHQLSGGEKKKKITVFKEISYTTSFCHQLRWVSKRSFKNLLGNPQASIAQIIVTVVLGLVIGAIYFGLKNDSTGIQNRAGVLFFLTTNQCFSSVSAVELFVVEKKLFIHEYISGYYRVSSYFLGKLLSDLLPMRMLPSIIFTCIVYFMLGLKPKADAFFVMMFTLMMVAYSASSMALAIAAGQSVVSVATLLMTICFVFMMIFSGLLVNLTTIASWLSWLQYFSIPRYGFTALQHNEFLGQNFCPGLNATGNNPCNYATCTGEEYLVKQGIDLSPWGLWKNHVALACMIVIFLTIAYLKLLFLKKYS
The data set is described as follows: Observed permeability in MDCK2 cells expressing human ABCG2 assessed as ABCG2-mediated apical to basolateral transport at 10 uM after 0.5 to 1 hrs by HPLC method. The format is ADME, cell-based. Particulars: mdck-ii. In a few lines:
as §1

Data set [4] has as its target T2, Broad substrate specificity ATP-binding cassette transporter ABCG2 (Rattus norvegicus, UniProt Q80W57).
T2 sequence (Q80W57 whole entry): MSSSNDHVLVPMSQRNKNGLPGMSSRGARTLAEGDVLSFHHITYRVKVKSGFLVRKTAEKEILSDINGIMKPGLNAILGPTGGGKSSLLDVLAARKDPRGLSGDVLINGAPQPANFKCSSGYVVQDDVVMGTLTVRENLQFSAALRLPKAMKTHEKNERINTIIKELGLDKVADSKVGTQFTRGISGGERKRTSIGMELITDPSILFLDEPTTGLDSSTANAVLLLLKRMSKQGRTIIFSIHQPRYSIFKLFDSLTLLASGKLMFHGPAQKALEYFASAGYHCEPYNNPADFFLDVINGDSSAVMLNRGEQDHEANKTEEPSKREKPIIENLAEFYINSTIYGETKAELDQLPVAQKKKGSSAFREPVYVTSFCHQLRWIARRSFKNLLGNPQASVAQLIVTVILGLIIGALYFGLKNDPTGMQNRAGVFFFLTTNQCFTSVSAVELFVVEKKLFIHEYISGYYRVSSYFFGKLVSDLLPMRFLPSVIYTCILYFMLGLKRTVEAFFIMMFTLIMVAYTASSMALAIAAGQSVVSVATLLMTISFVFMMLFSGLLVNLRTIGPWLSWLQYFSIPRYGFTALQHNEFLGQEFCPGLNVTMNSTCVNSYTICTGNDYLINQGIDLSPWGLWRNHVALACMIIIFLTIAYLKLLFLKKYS
Put plainly: Observed permeability in MDCK2 cells expressing rat ABCG2 assessed as ABCG2-mediated apical to basolateral transport at 200 uM after 0.5 to 1 hrs by HPLC method. The format is ADME, cell-based. Particulars: mdck-ii. In a few lines:
as §1

The nature of data set [5]: Observed permeability in MDCK2 cells assessed as apical to basolateral transport at 200 uM after 0.5 to 1 hrs by HPLC method. The format is ADME, cell-based, Canis lupus familiaris. Particulars: dog, mdck-ii. In a few lines:
as §1

The target of data set [6] is T1, Broad substrate specificity ATP-binding cassette transporter ABCG2. Put plainly: Observed permeability in MDCK2 cells expressing human ABCG2 assessed as ABCG2-mediated apical to basolateral transport at 50 uM after 0.5 to 1 hrs by HPLC method. The data set is classed as ADME, cell-based. As to conditions: mdck-ii. In a few lines: as §1
The target in data set [7] is T2, Broad substrate specificity ATP-binding cassette transporter ABCG2. The data set is described as follows: Observed permeability in MDCK2 cells expressing rat ABCG2 assessed as ABCG2-mediated basolateral to apical transport at 200 uM after 0.5 to 1 hrs by HPLC method. The format is ADME, cell-based. Particulars: mdck-ii. In a few lines:
as §1

Data set [8] concerns the target T3, ABCG2 (Homo sapiens, UniProt Q9UNQ0).
T3 sequence (Q9UNQ0 whole entry): T1 sequence (Q9UNQ0 whole entry)
Put plainly: Asymmetry efflux ratio in MDCK2 cells expressing human ABCG2 assessed as ABCG2-mediated drug transport ratio at 50 uM after 0.5 to 1 hrs by HPLC method. The data set is classed as ADME, cell-based. In a few lines: as §1

Data set [9] has as its target T2, Broad substrate specificity ATP-binding cassette transporter ABCG2. Put plainly: Observed permeability in MDCK2 cells expressing rat ABCG2 assessed as ABCG2-mediated apical to basolateral transport at 30 uM after 0.5 to 1 hrs by HPLC method. The data set is classed as ADME, cell-based. Particulars: mdck-ii. In a few lines:
as §1

The target is the same in data set [10]. Put plainly: Observed permeability in MDCK2 cells expressing rat ABCG2 assessed as ABCG2-mediated apical to basolateral transport at 3 uM after 0.5 to 1 hrs by HPLC method. The format is ADME, cell-based. Particulars: mdck-ii. In a few lines: as §1
The target in data set [11] is T1, Broad substrate specificity ATP-binding cassette transporter ABCG2. Put plainly: Observed permeability in MDCK2 cells expressing human ABCG2 assessed as ABCG2-mediated apical to basolateral transport at 200 uM after 0.5 to 1 hrs by HPLC method. As to conditions: mdck-ii. The data set is classed as ADME, cell-based. In a few lines: as §1
For data set [12] the target is unchanged. The data set is described as follows: Observed permeability in MDCK2 cells expressing human ABCG2 assessed as ABCG2-mediated apical to basolateral transport at 30 uM after 0.5 to 1 hrs by HPLC method. Particulars: mdck-ii. The format is ADME, cell-based. In a few lines:
as §1

A short description of data set [13]: Observed permeability in MDCK2 cells assessed as apical to basolateral transport at 50 uM after 0.5 to 1 hrs by HPLC method. Particulars: dog, mdck-ii. The data set is classed as ADME, cell-based, Canis lupus familiaris. In a few lines:
as §1

Data set [14] in a line: Asymmetry efflux ratio in MDCK2 cells assessed as drug transport ratio at 50 uM after 0.5 to 1 hrs by HPLC method. As to conditions: dog, MDCK. The data set is classed as ADME, cell-based, Canis lupus familiaris, MDCK-II. In a few lines:
as §1

The nature of data set [15]: Asymmetry efflux ratio in MDCK2 cells assessed as drug transport ratio at 3 to 200 uM after 0.5 to 1 hrs by HPLC method. The format is ADME, cell-based, Canis lupus familiaris, MDCK-II. As to conditions: dog, MDCK. In a few lines: as §1
Data set [16] deals with T2, Broad substrate specificity ATP-binding cassette transporter ABCG2. The data set is described as follows: Observed permeability in MDCK2 cells expressing rat ABCG2 assessed as ABCG2-mediated apical to basolateral transport at 50 uM after 0.5 to 1 hrs by HPLC method. The format is ADME, cell-based. Particulars: mdck-ii. In a few lines:
as §1

The target in data set [17] is T4, ABCG2 (Rattus norvegicus, UniProt Q80W57).
T4 sequence (Q80W57 whole entry): T2 sequence (Q80W57 whole entry)
The data set is described as follows: Asymmetry efflux ratio in MDCK2 cells expressing rat ABCG2 assessed as ABCG2-mediated drug transport ratio at 50 uM after 0.5 to 1 hrs by HPLC method. The format is ADME, cell-based. In a few lines: as §1

A short description of data set [18]: Observed permeability in MDCK2 cells assessed as basolateral to apical transport at 3 uM after 0.5 to 1 hrs by HPLC method. Particulars: dog, mdck-ii. The format is ADME, cell-based, Canis lupus familiaris. In a few lines:
as §1

Molecules are shown by their SMILES.

One may read the efflux ratio as the permeability from basolateral to apical divided by that in the opposite direction, in the common usage.

Regarding `COc1ccnc(C[S@+]([O-])c2nc3cc(OC(F)F)ccc3[nH]2)c1OC`, the Papp amounted to 123 uL/hr/cm2 in [1]; 116 uL/hr/cm2 in [2]; 31.6 uL/hr/cm2 in [3]; 127 uL/hr/cm2 in data set [4]; 130 uL/hr/cm2 in data set [5]; 109 uL/hr/cm2 in [6]. Also, the Papp in data set [7] came to 136 uL/hr/cm2; in data set [9], 92.5 uL/hr/cm2; in data set [10], 7.4 uL/hr/cm2; in [11], 132 uL/hr/cm2; in data set [12], 67.6 uL/hr/cm2; in data set [13], 121 uL/hr/cm2. In addition, the Papp in data set [16] was 109 uL/hr/cm2; in data set [18], 120 uL/hr/cm2. The efflux ratio at 50 µM in data set [8] amounted to 1.44; in [14] it was 1.04; in data set [17], 1.26. Besides, the efflux ratio at up to 200 µM in [15] worked out at 1.04.

With `COc1ccnc(C[S@@+]([O-])c2nc3cc(OC(F)F)ccc3[nH]2)c1OC`, the Papp in [1] was found to be 114 uL/hr/cm2; in data set [2] it was 110 uL/hr/cm2; in data set [3] it was 42.2 uL/hr/cm2; in [4], 126 uL/hr/cm2; in data set [5] it was 142 uL/hr/cm2; in data set [6] it was 79.6 uL/hr/cm2. Further, the Papp in [7] was determined as 162 uL/hr/cm2; in [9], 33.5 uL/hr/cm2; in data set [10], 12.8 uL/hr/cm2; in [11], 126 uL/hr/cm2; in data set [12], 43.6 uL/hr/cm2; in data set [13], 123 uL/hr/cm2. Moreover, the Papp was determined as 79.1 uL/hr/cm2 in data set [16] and 117 uL/hr/cm2 in data set [18]. Further, the efflux ratio at 50 µM in data set [8] amounted to 2.45; in data set [14], 1.09; in data set [17] it was 2.46. Moreover, the efflux ratio at up to 200 µM in data set [15] came out at 1.04.

(Values after ChEMBL document CHEMBL3525931, “Stereoselective interaction of pantoprazole with ABCG2. II. In vitro flux analysis” (Drug Metab Dispos, 2012).)
